AI-2 QS modul = modulates the Vibrio harveyi AI-2 quorum sensing system; activity change, % at 7.5 µM; Vibrio harveyi JMH597 AI-2 luminescence/OD600 ratio, 9 h; stronger effect = lower value; strain lacks LuxN and CqsS sensors; 0 = neutral-control median; hit rate 0.4% among 300,000; in the data active means activity change below about -75%, passing the limit was not always enough;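 further: luminescence divided by OD600 gain over 9 h not by final OD600 alone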
KCNQ1 act = human KCNQ1 channel potentiation or activation. B-score at 10 µM. AID 2648. P51787. hit rate 0.35% among 310,000. CHO-K1 KCNQ1, thallium flux FluxOR fluorescence; stronger effect = higher value;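 active means fluorescence ratio B-score, a plate-corrected score, at least three library SD, with initial intensity B-score within 5 SD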
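Material: CHO-K1 cells stably expressing KCNQ1. Medium: assay buffer for compound exposure, DMSO matched across wells. Reagent: K+/Tl+ depolarizing stimulus. Compound dosing: single-concentration screen. Times: 37 °C overnight plating, 90-min dark dye load, 20-min compound pretreatment. Technique: FluxOR Tl+ flux fluorescence.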
Cl transport mod = KCC2 (human) Cl- transport modulation. Q9H2X9. KCC2 cells, thallium flux FluoZin-2 fluorescence. B-score of Tl+ flux slope (higher = more flux/activation; lower = inhibition) at 10 µM. hit rate 2.2% among 190,000. AID 1456;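 active means thallium flux slope and its plate-corrected score both differing from the plate sample mean at a set confidence after two filtering rounds, in either direction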;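 further: slope of fluorescence scaled to starting intensity during 10 to 20 s after thallium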
Target sequence (Q9H2X9 whole entry, looked up): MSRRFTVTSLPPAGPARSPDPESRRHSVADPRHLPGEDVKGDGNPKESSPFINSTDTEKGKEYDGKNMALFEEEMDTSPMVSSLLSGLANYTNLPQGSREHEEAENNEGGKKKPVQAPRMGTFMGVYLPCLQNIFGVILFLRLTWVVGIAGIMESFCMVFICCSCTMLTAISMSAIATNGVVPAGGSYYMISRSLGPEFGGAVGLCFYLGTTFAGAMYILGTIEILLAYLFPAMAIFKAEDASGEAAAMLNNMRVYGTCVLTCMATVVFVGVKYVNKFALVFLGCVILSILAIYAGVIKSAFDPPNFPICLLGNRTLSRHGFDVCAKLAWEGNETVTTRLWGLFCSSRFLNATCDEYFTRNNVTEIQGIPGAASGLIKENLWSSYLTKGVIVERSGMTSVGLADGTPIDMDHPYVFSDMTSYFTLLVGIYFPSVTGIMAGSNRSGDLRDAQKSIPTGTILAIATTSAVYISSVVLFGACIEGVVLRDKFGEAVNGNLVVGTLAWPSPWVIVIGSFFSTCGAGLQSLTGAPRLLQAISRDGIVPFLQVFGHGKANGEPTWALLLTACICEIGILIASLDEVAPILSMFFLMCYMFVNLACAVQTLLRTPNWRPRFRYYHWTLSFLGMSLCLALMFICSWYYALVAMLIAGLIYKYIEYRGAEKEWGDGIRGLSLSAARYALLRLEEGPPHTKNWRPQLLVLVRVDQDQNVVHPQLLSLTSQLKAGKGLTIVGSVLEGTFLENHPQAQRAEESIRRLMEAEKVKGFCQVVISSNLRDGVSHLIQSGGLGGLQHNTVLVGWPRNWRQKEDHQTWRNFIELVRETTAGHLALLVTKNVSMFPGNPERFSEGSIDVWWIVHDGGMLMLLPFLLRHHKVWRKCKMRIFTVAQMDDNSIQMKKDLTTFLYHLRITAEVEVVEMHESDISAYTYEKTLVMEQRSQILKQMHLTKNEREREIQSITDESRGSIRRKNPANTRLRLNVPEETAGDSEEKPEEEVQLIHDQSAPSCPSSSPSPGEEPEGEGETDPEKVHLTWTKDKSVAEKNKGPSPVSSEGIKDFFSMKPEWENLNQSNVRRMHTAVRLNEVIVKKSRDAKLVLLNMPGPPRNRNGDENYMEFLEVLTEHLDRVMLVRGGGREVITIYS
hERG rescue = compounds protecting human hERG from proarrhythmic drug block. CHO-hERG, FluxOR thallium flux, dofetilide IC70 present. activation (rescue from dofetilide block), less the hit threshold, % at 10 µM. hit rate 0.51% among 310,000. AID 1511;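 active means activation above the mean of controls blocked by dofetilide plus 5 SD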;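 further: thallium influx through hERG after potassium depolarization seen as dye fluorescence rise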
KCNQ1 inh = blocks the human KCNQ1 potassium channel; P51787; CHO-K1 KCNQ1, FluxOR thallium flux fluorescence; stronger effect = higher value; hit rate 1.3% among 310,000; B-score at 10 µM; AID 2642;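 active means compounds whose thallium flux B-score, printed positive for inhibition, exceeds three library SD while starting fluorescence stays within three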;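 further: channel opened by potassium depolarization with thallium stimulus after 20 min compound exposure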
Mot1-301 SUMO = blocks SUMOylation pathway, rescuing yeast Mot1-301 growth | hit rate 1% among 320,000 | AID 2716 | S. cerevisiae Mot1-301 growth rescue, ATP luminescence, 38.5C; percent above DMSO median, 100 means doubled | growth rescue, % at 18.8 µM;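 active means every valid replicate shows activation above 250% relative to neutral control wells; inactive means the rest, any valid replicate at or below 250%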;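 further: OY570 slx delta 5 strain wells were the positive control but not used for scaling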
KCNQ1 inh valid = human KCNQ1 channel inhibition, validation assay; inhibition, % at 10 µM; hit rate 93% among 1,600; shares compounds with KCNQ1 inh; KCNQ1 cell line, FluxOR thallium flux fluorescence;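 active means primary screen active, with duplicate mean exceeding buffer control mean plus 3 SD of buffer wells, cut at about 28% in these data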;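 further: 0% = buffer control ratio and 100% = XE991 inhibitor control ratio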
CHO KCNQ1 ctr = counter-screen for KCNQ1 inhibitors: effect in parental CHO cells | shares compounds with KCNQ1 inh | parental CHO-K1, FluxOR thallium flux fluorescence ratio; stronger effect = lower value; zero means no signal rise above baseline | fluorescence ratio (Tl flux) at 10 µM | hit rate 21% among 1,600;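 active means mean of duplicate thallium-flux fluorescence ratios in parental host cells more than 5 SD below the buffer control mean, cut at about 0.38 in these data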;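 further: ratio is peak minus minimum fluorescence divided by baseline fluorescence; actives read low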
KCNQ1 ephys val = confirmation of human KCNQ1 potassium channel inhibitors by electrophysiology | shares compounds with KCNQ1 inh | KCNQ1-CHO cells, automated patch clamp current | calls only at 10 µM | hit rate 20% among 490 | AID 624120;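 active means KCNQ1 current drop exceeding 3 SD of negative control wells, seen in both duplicate runs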;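 further: steady state current during a 2 s step from -80 to +40 mV; negative values mean current inhibition and positive values mean potentiation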
KCNQ2 inh = selectivity of KCNQ1 inhibitors: inhibition of rat KCNQ2 channel. hit rate 71% among 1,600. KCNQ2 cells, FluxOR thallium flux fluorescence. inhibition, % at 10 µM. AID 651746. shares compounds with KCNQ1 inh;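 active means mean percent inhibition of the KCNQ2 thallium signal more than 5 SD above the buffer-only control wells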;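 further: KCNQ2 expressed in CHO cells; 0% = buffer control wells and 100% = XE-991 inhibitor control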
KCNQ1 KCNE1 spec = KCNQ1 inhibitor that also blocks human KCNQ1/KCNE1 channel. inhibition, % at 10 µM. KCNQ1/KCNE1 cells, FluxOR thallium flux fluorescence. hit rate 77% among 1,600. shares compounds with KCNQ1 inh;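 active means mean percent inhibition of duplicate wells above the buffer-only control mean plus 3 SD of those controls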;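 further: 0% = buffer only wells and 100% = XE-991 inhibitor control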
Active calls of the source: *; i = inactive; . = no result given; + = active, no number. An excerpt weighted towards active compounds, which were near 4.2% of everything screened.

SMILES | AI-2 QS modul | KCNQ1 act | Cl transport mod | hERG rescue | KCNQ1 inh | Mot1-301 SUMO | KCNQ1 inh valid | CHO KCNQ1 ctr | KCNQ2 inh | KCNQ1 KCNE1 spec | others
CC(C)COC(=O)N1C[C@H](O)C[C@H]1C(=O)Nc1ccc(Cl)cc1 | 6 | i | . | -8 | i | 26 | . | . | . | .
CCCCCOc1ccc(Br)cc1CSC(=N)N | 12 | i | 1.2 | -27 | 9* | . | 125* | 0.37* | 86%* | 94%*
Cc1cccc2c(=O)c(C(=O)NCc3cccs3)c[nH]c12 | 7 | i | 0.24 | -10 | i | 13 | . | . | . | .
COc1ccc(C2NC(=O)N(CCCC(=O)O)C(C)=C2C(=O)OCc2ccccc2)cc1 (stereo not given) | 6 | i | . | 5 | i | 39 | . | . | . | .
Fc1ccc(CSc2nc3ccccc3[nH]2)c2ccccc12 | -40 | i | 0.025 | -13 | 6* | 112 | 124* | 0.35* | 107%* | 124%*
COc1ccc(-n2c(C(C)(C)C)csc2=Nc2c(C)n(C)n(-c3ccccc3)c2=O)cc1 | 14 | i | 0.19 | -4 | i | -2 | . | . | . | .
CCc1ccc(C(O)(C(C)C)C(CN2CCOCC2)c2ccccc2)cc1 (stereo not given) | 9 | i | . | -5 | 6* | 72 | 65* | 0.46 | i | 80%*
Cc1c(C(=O)N(Cc2ccccc2)C(C)C)oc2ccc(S(=O)(=O)N3CCOCC3)cc12 | 28 | i | . | -11 | i | 12 | . | . | . | .
CC(C)c1cc(C(=O)N2CCN(C(c3ccccc3)c3ccccc3)CC2)no1 | 38 | i | -1.8 | -7 | 7* | -7 | 108* | 0.41 | 103%* | 110%* | KCNQ1 ephys val=i
CCOC(=O)C(C)Sc1nc2c([nH]c3ccccc32)c(=O)n1C (stereo not given) | 14 | i | -0.31 | -2 | i | -8 | . | . | . | .
Cc1ccc(OCC(=O)NCCNC(=O)c2ccccn2)cc1 | 11 | i | . | -3 | i | -14 | . | . | . | .
Cc1cccc(C)c1OC(=O)C(c1ccccc1)c1ccccc1 | 22 | i | -0.84 | -5 | 7* | -20 | 96* | 0.43 | 89%* | 148%* | KCNQ1 ephys val=i
COc1cc2ccccc2cc1C(=O)Nc1ccccc1N1CCCC1 | 18 | i | . | -14 | 20* | -14 | 99* | 0.46 | 82%* | 110%* | KCNQ1 ephys val=i
COc1ccc(-c2csc(NC(=O)CSc3nc(SC)ns3)n2)cc1 | 32 | i | -0.35 | -19 | 9* | 14 | 114* | 0.43 | 66%* | 116%* | KCNQ1 ephys val=i
C#CCOc1ccc(/C=C2/C(=O)NN(c3ccc(F)cc3)C2=O)cc1OC | 7 | i | . | -6 | i | 68 | . | . | . | .
CC(=O)Oc1ccc([C@@H]2COc3c(ccc4c3C=CC(C)(C)O4)C2)c(OC(C)=O)c1 | 19 | i | . | -10 | 7* | 289 | 136* | 0.42 | 90%* | 78%*
CCn1c(C(=O)OC)cc2c1ccn2-c1ccc(F)cc1 | 11 | i | 0.46 | -3 | i | 5 | . | . | . | .
O=C(c1cc(-c2ccco2)on1)N1CCN(C(c2ccccc2)c2ccccc2)CC1 | 4 | i | . | -9 | 8* | -6 | 124* | 0.43 | 96%* | 142%*
CN(C)/C=C/C(=O)c1ccc(Br)cc1 | 18 | i | -0.0069 | -3 | i | 9 | . | . | . | .
COc1ccc(NC(=S)Nc2cccc(Cl)c2)cc1OC | -9 | i | 0.25 | -10 | 13* | 7 | 32* | 0.41 | i | i
CCCOC(=O)C(C)n1cnc2scc(-c3ccc(C)cc3)c2c1=O (stereo not given) | 33 | i | . | -3 | 9* | 0 | 93* | 0.47 | 70%* | 116%* | KCNQ1 ephys val=+
N#Cc1nnn(Cc2ccccc2)c1N | 7 | i | 0.0011 | -2 | i | . | . | . | . | .
Cc1cc(C)cc(NC(=O)Cn2c(=O)oc3cc(S(=O)(=O)N4CC(C)CC(C)C4)ccc32)c1 (stereo not given) | -11 | i | . | -11 | 7* | -17 | 37* | 0.47 | 67%* | i
Cc1cc(Br)ccc1NC(=O)c1sc2ncnc(N3CCN(c4ccccn4)CC3)c2c1C | 26 | i | . | -17 | 6* | 16 | 89* | 0.44 | 104%* | 82%* | KCNQ1 ephys val=i
Cc1ccccc1C(=O)OCc1cnc(Cl)s1 | -6 | i | 1.9 | -18 | i | -1 | . | . | . | .
SMILES | AI-2 QS modul | KCNQ1 act | Cl transport mod | hERG rescue | KCNQ1 inh | Mot1-301 SUMO | KCNQ1 inh valid | CHO KCNQ1 ctr | KCNQ2 inh | KCNQ1 KCNE1 spec | others
COc1ccc(C(=O)C2CCCN(Cc3cccn3-c3ccc(Cl)cn3)C2)c(OC)c1 (stereo not given) | 3 | i | -0.16 | -22 | 11* | 301 | 82* | 0.49 | 85%* | i
COc1ccc(-n2c(-c3ccc(Br)cc3)c[n+]3c2SC(C)C3)cc1 (stereo not given) | 11 | i | -0.11 | -33 | i | 40 | . | . | . | .
[O-][n+]1c2ccccc2[n+]([O-])c2cc(O)ccc21 | -2 | i | . | -3 | i | 12 | . | . | . | .
Cc1nc(N2CCC(C)CC2)c2c(C)c(C(=O)Nc3ccc4c(c3)OCCO4)sc2n1 | 16 | i | . | -10 | 8* | -3 | 112* | 0.42 | 120%* | 92%* | KCNQ1 ephys val=i
Oc1oc(-c2cccc3ccccc23)nc1C=NCc1ccccc1 | . | . | 0.023 | . | . | . | . | . | . | .
COCc1cc(C)nc(N/N=C/c2ccc(Cl)c(Cl)c2)c1C#N | 6 | i | 0.33 | -10 | i | -1 | . | . | . | .
COc1ccc(CNC(=O)[C@@H](NC(=O)C2CCN(C(=O)[C@@H](N)CC(C)C)CC2)C(C)C)cc1 | 10 | i | . | -6 | i | -9 | . | . | . | .
O=C1CCC(C(=O)OCc2cc(=O)oc3ccc4ccccc4c23)=NN1 | 10 | i | -0.8 | -12 | i | -18 | . | . | . | .
Cc1cc(C(=O)NC2CCCc3c2cnn3-c2ccc(C)c(C)c2)n(C)n1 (stereo not given) | 1 | i | . | -15 | 11* | 12 | 102* | 0.47 | 91%* | 84%* | KCNQ1 ephys val=i
CC(C)(C)c1csc(NC(=O)C2COc3ccccc3O2)n1 (stereo not given) | 20 | i | . | -9 | 7* | 6 | 68* | 0.52 | 60%* | 80%*
COc1cccc(N2CCc3c(C)nc4ccc(Cl)cc4c32)c1 | 21 | i | . | -22 | 6* | -15 | 102* | 0.38 | 98%* | 77%* | KCNQ1 ephys val=+

Bioassay records deposited in PubChem by several laboratories.
